Reference: ChEMBL document CHEMBL1121999 (J Med Chem, 1982)
Active and inactive are the calls of the source. The rule behind the calls is not given here.

Experiments:
Rattus norvegicus = species: Rattus norvegicus; assay: […] effect on [3H]-GABA release from rat cortical synaptosomes at 100 uM (No effect); assay type: functional; settings: Brain
[1] = biological target: GABA transporter (Rattus norvegicus) (UniProt P31647+P23978+P31646+P48056); assay: In vitro maximal effect for synaptosomal GABA uptake at 100 uM; assay type: functional
Summary of the method: (§1)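 Rat whole brain minus cerebellum was homogenized at 4 °C in 0.32 M sucrose and spun at 1000g for 10 min, then at 27000g for 20 min to give the P₂ synaptosome pellet. Uptake and transaminase were measured together: 100 μM compound with 25 μM [³H]GABA in Krebs-Ringer phosphate buffer, 10 min at room temperature. Reactions were stopped with 1 mM GABA plus 1 mM succinic acid and centrifuged. Supernatant went onto Dowex 50 and tissue radioactivity was counted. Results are given as % of drug-free control.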

[2] = biological target: 4-aminobutyrate aminotransferase, mitochondrial (Rattus norvegicus) (UniProt P50554); assay: In vitro inhibition of succinate formation in the synaptosomal Gamma-amino-N-butyrate transaminase assay at 100 uM; assay type: functional; summary of the method: as §1
[3] = biological target: GABA-A receptor; anion channel; assay: Inhibition of 2 nM [3H]muscimol binding to Gamma-aminobutyric acid (GABA-A) receptor in rat brain crude synaptic membranes; assay type: cell membranes, Membrane

4-aminobutyrate aminotransferase, mitochondrial (Rattus norvegicus), sequence (P50554 28-500 limits assumed): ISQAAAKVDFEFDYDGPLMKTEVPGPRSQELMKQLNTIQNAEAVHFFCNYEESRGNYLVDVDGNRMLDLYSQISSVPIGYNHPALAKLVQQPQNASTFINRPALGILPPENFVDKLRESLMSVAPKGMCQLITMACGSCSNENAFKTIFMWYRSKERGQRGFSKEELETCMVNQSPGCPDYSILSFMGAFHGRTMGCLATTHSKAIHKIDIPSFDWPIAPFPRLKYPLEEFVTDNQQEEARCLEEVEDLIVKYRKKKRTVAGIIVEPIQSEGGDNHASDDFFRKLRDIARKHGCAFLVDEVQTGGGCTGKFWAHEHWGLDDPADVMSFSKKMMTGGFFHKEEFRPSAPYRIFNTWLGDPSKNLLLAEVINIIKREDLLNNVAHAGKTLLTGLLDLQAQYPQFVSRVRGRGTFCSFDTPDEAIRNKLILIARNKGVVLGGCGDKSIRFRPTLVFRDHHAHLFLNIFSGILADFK
GABA transporter (Rattus norvegicus), sequence (P31646 whole entry, looked up): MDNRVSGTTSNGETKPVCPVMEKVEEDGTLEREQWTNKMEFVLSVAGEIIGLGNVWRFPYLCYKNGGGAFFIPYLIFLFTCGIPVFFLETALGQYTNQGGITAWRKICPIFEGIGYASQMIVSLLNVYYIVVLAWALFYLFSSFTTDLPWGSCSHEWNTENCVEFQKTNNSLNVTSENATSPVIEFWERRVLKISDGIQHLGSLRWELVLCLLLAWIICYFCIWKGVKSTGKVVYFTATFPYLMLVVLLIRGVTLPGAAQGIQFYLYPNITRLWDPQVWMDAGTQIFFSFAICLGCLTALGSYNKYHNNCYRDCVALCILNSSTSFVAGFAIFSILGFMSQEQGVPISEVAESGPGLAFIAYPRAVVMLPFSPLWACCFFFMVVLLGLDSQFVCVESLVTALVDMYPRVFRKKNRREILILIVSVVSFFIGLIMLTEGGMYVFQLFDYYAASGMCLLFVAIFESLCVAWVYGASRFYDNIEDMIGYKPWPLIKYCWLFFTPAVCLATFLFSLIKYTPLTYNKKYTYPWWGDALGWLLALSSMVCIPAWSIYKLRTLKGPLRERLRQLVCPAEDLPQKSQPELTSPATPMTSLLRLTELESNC
GABA transporter (Rattus norvegicus), sequence (P31647 whole entry, looked up): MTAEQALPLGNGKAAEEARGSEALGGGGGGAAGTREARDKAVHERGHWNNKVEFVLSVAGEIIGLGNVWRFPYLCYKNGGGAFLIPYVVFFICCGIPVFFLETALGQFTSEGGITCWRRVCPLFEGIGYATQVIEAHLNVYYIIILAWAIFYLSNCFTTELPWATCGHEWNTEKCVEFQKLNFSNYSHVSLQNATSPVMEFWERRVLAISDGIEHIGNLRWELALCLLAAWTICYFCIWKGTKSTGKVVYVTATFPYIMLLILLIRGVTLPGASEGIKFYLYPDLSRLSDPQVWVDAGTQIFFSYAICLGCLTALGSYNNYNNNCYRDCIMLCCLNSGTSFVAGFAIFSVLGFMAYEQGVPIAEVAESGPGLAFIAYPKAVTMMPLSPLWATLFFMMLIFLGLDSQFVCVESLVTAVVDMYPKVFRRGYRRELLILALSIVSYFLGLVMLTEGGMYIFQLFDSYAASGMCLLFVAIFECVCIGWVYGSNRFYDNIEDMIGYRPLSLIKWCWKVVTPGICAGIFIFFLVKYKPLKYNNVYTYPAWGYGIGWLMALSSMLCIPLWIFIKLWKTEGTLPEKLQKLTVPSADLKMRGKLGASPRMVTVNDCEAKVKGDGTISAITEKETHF
GABA transporter (Rattus norvegicus), sequence (P48056 whole entry, looked up): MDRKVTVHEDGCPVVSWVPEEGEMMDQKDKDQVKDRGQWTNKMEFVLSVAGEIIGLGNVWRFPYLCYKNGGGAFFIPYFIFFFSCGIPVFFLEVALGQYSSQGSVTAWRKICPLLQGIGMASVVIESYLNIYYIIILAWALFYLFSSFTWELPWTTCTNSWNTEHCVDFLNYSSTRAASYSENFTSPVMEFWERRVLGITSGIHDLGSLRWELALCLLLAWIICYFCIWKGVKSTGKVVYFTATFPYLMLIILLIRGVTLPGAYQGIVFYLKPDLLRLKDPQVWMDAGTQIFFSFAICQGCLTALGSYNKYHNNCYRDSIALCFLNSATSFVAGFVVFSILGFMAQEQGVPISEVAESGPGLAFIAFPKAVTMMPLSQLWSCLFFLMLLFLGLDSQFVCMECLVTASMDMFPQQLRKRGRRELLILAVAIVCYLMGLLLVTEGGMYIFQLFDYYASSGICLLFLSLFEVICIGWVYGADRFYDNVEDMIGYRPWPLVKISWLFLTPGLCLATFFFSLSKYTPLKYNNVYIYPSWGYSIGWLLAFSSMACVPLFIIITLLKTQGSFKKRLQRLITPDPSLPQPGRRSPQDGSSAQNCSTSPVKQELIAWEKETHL

In the case of `CC1=NS(=O)(=O)c2c(CN)cccc2N1`, the Activity (Rattus norvegicus) is reported as “inactive”, the Effect [1] is reported as 30% and the inhibition [2] is reported as 30%. The IC50 [3] was > 20 µM.
With `CC1=NS(=O)(=O)c2ccc(CN(C)C)cc2N1` the Activity (Rattus norvegicus) was “inactive”, the Effect [1] was 30% and the inhibition [2] was 30%. For the same compound, the IC50 [3] was > 20 µM.
Work on `O=C(O)C1CCCNC1` (stereo unspecified) yielded an inhibition [2] of 70%.
For `CN1C(=O)Nc2cc(CN)ccc2S1(=O)=O`, the Activity (Rattus norvegicus) was “inactive”, the Effect [1] was 30% and the inhibition [2] was 30%. The IC50 [3] was > 20 µM.
For `CN(C)Cc1ccc2c(c1)NC(=O)N(C)S2(=O)=O`, the Activity (Rattus norvegicus) was “inactive”, the Effect [1] was 30% and the inhibition [2] was 30%. The IC50 [3] was > 20 µM.
For `CN1C(=O)Nc2cccc(CN)c2S1(=O)=O`, the Activity (Rattus norvegicus) was “inactive”, the Effect [1] was 30% and the inhibition [2] was 30%. The IC50 [3] was > 20 µM.
Compound `NC(=O)C(=O)O` has an inhibition [2] of 60%.
`CC1=NS(=O)(=O)c2ccc(CN)cc2N1` was tested, and the Activity (Rattus norvegicus) was “inactive”, the Effect [1] was 30% and the inhibition [2] was 30%. The IC50 [3] was > 20 µM.
